Laboratory results reported in ChEMBL document CHEMBL4342521 (J Med Chem, 2020).
Active and inactive are the calls of the source. The calls are words filed in the database; no cut-off is given here.

Tests used:
HL-60 [1] = experiment: Induction of apoptosis in p53 null human HL60 cells harboring wild type FLT3 assessed as cleavage of pro-caspase 3 at 50 to 200 nM after 24 hrs by Western blot analysis; format: functional, cell-based
Method in brief: (§1)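 Cells (1,500,000 per well) grown 12 h, then drug-treated as specified. Lysed in RIPA buffer, sonicated, centrifuged, protein normalized by BCA. Run on 4–12% Bis-Tris gels in MES, transferred, probed overnight at 4 °C with primary antibodies at 1/1000. Actin served as reference for LC3-II quantitation.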

RPMI-8226 = experiment: Antiproliferative activity against human RPMI8226 cells assessed as reduction in cell viability after 48 hrs by CellTiter-Blue assay; format: functional; details: RPMI-8226, 48 h, read-out: LC50 (the source's name)
Method in brief: (§2)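 Cells grown in RPMI1640 with 10% FBS at 37 °C, 5% CO₂. 5,000–10,000 cells/well were pre-incubated overnight, and a time-zero CellTiter-Blue read was taken. Six 10-fold dilutions (top final 10 μM) were applied for 48 h, followed by 0.125 mg/mL CellTiter-Blue for 2–4 h. Resorufin fluorescence was read at ex 560/em 590 nm. […] Triplicates.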

MCF7 = experiment: Antiproliferative activity against human MCF7 cells assessed as reduction in cell viability after 48 hrs by CellTiter-Blue assay; format: functional; details: MCF7, 48 h, read-out: LC50 (the source's name); method in brief: as §2
MV4-11 [2] = experiment: Down regulation of MDM2 expression in human MV4-11 cells harboring wild type p53/FLT3-ITD mutant at 50 to 200 nM after 24 hrs by Western blot analysis; format: functional, cell-based; method in brief: as §1
SW-620 = experiment: Antiproliferative activity against human SW620 cells assessed as reduction in cell viability after 48 hrs by CellTiter-Blue assay; format: functional; details: SW-620, 48 h, read-out: LC50 (the source's name)
Method in brief: (§3)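 NCI-60 panel lines grown in RPMI1640 with 10% FBS at 37 °C, 5% CO₂. Seeded at 5,000–10,000 cells/well and pre-incubated overnight. Exposed for 48 h to six 10-fold dilutions (top final 10 μM), with a time-zero plate read at dosing. CellTiter-Blue (0.125 mg/mL) for 2–4 h, fluorescence 560/590 nm, triplicate curves.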

HOP-92 = experiment: Antiproliferative activity against human HOP92 cells assessed as reduction in cell viability after 48 hrs by CellTiter-Blue assay; format: functional; details: HOP-92, 48 h, read-out: LC50 (the source's name); method in brief: as §2
Malme-3M = experiment: Antiproliferative activity against human MALME-3M cells assessed as reduction in cell viability after 48 hrs by CellTiter-Blue assay; format: functional; details: read-out: LC50 (the source's name); method in brief: as §2
Histone deacetylase 7 = Histone deacetylase 7 (Homo sapiens, UniProt Q8WUI4); experiment: Inhibition of recombinant human N-terminal GST-tagged HDAC7 (518 to end residues) expressed in baculovirus infected Sf9 cells using Boc-Lys (trifluoroacetyl)-AMC as substrate preincubated for 1 hr followed by substrate addition and measured after 2 hrs by fluorescence based micro plate reader analysis
Histone deacetylase 7, sequence (Q8WUI4 whole entry): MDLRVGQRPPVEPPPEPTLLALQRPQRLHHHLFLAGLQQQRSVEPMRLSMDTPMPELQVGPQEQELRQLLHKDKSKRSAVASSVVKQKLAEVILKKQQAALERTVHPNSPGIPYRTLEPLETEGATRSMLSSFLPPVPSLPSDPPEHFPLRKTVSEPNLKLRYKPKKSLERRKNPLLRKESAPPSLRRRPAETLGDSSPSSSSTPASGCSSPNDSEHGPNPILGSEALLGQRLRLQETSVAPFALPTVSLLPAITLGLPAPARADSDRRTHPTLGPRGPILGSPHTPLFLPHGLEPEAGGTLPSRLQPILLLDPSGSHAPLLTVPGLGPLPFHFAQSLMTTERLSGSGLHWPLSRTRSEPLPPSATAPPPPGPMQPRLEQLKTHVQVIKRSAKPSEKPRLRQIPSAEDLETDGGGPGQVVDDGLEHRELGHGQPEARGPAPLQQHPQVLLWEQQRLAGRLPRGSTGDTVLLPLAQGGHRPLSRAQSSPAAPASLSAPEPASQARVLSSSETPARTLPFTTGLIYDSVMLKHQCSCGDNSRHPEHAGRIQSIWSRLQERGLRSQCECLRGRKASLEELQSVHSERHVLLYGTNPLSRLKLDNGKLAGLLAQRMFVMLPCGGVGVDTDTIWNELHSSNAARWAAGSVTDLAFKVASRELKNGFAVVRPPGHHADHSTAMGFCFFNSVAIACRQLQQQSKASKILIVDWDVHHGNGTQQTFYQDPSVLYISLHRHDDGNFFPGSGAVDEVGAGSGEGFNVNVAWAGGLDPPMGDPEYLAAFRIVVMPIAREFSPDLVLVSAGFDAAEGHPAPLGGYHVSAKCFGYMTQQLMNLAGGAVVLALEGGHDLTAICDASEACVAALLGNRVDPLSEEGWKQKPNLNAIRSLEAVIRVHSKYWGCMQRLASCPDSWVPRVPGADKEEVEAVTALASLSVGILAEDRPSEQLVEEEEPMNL

T47D = experiment: Antiproliferative activity against human T47D cells assessed as reduction in cell viability after 48 hrs by CellTiter-Blue assay; format: functional; details: read-out: LC50 (the source's name); method in brief: as §3
[3] = target: Protein deacetylase HDAC6 (Homo sapiens) (UniProt Q9UBN7); experiment: Inhibition of HDAC6 in human MV4-11 cells assessed as tubulin acetylation at 500 nM incubated for 3 hrs followed by compound washout and measured after 30 mins to 6 hrs by Western blot analysis; format: cell-based
Protein deacetylase HDAC6 (Homo sapiens), sequence (Q9UBN7 whole entry): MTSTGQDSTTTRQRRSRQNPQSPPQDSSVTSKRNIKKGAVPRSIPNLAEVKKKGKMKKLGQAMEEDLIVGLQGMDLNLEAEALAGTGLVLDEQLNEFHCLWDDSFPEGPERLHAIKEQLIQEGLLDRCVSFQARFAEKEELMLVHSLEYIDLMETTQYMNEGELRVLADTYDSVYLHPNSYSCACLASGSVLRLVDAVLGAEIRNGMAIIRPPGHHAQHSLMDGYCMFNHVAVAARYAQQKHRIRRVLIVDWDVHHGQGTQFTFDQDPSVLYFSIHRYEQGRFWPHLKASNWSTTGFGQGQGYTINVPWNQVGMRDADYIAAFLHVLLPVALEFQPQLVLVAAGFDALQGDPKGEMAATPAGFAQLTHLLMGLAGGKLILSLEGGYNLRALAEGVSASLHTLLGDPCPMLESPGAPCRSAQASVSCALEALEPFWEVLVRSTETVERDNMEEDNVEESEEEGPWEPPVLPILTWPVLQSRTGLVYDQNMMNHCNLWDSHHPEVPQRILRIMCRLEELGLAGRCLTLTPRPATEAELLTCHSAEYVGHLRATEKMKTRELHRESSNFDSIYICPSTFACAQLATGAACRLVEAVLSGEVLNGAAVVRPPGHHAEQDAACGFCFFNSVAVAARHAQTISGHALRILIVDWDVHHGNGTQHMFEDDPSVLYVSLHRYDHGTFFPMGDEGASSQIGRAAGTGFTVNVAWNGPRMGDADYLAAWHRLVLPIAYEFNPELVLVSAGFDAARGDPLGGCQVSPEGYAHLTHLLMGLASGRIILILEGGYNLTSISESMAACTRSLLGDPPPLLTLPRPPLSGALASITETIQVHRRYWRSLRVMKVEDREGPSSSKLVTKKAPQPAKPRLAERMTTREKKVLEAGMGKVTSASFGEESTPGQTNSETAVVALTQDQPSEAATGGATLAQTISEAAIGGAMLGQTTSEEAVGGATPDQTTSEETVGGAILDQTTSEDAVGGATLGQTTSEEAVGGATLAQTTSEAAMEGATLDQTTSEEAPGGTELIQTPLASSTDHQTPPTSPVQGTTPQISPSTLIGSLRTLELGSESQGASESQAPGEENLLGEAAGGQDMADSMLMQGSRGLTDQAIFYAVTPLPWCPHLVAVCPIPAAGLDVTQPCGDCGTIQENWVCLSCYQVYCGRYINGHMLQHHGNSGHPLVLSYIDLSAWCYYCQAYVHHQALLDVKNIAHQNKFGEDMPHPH
Method in brief: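 MV4-11 cells exposed for 3 h, drug washed out, then cultured drug-free for 30 min, 1, 3 or 6 h. Acetylation read by western blot; t = 0 taken right after the 3 h exposure.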

OVCAR-3 = experiment: Antiproliferative activity against human OVCAR3 cells assessed as reduction in cell viability after 48 hrs by CellTiter-Blue assay; format: functional; details: OVCAR-3, 48 h, read-out: LC50 (the source's name); method in brief: as §2
Hs-578T = experiment: Antiproliferative activity against human Hs 578T cells assessed as reduction in cell viability after 48 hrs by CellTiter-Blue assay; format: functional; details: read-out: LC50 (the source's name); method in brief: as §2
CAKI-1 = experiment: Antiproliferative activity against human Caki1 cells assessed as reduction in cell viability after 48 hrs by CellTiter-Blue assay; format: functional; details: CAKI-1, 48 h, read-out: LC50 (the source's name); method in brief: as §2
HCT-116 = experiment: Antiproliferative activity against human HCT116 cells assessed as reduction in cell viability after 48 hrs by CellTiter-Blue assay; format: functional; details: HCT-116, 48 h, read-out: LC50 (the source's name); method in brief: as §2
RS4-11 = experiment: Effect on LC3 degradation in human RS4:11 cells harboring wild type p53/FLT3 at 50 to 200 nM after 24 hrs by Western blot analysis; format: functional, cell-based; method in brief: as §1
SR = experiment: […] in human SR cells harboring wild type p53 assessed as pro-caspase 3 cleavage at 50 to 200 nM after 24 hrs by Western blot analysis; format: cell-based
NCI-H522 = experiment: Antiproliferative activity against human NCI-H522 cells assessed as reduction in cell viability after 48 hrs by CellTiter-Blue assay; format: functional; details: NCI-H522, 48 h, read-out: LC50 (the source's name); method in brief: as §2
CCRF-CEM = experiment: Antiproliferative activity against human CCRF-CEM cells assessed as reduction in cell viability after 48 hrs by CellTiter-Blue assay; format: functional; details: read-out: LC50 (the source's name); method in brief: as §2
NCI-H226 = experiment: Antiproliferative activity against human NCI-H226 cells assessed as reduction in cell viability after 48 hrs by CellTiter-Blue assay; format: functional; details: NCI-H226, 48 h, read-out: LC50 (the source's name); method in brief: as §2
U-937 = experiment: Antiproliferative activity agaisnt p53 null human U937 cells at 10 uM after 48 hrs by CellTiter-blue assay; format: functional, cell-based
MV4-11 [4] = experiment: Induction of apoptosis in human MV4-11 cells assessed as cell death at 200 nM after 24 hrs in presence of 50 uM z-VAD by CellTiter-blue dye based spectrophotometric analysis; format: functional
Method in brief: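 MV4-11 cells grown 12 h, then given 200 nM test agent alone or with z-VAD, chloroquine (5 μM) or wortmannin (100 nM) for 24 h. Viability by CellTiter-Blue (0.125 mg/mL, 2–4 h), resorufin fluorescence 560/590 nm, compared with t = 0 wells; n = 3.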

[5] = Oral bioavailability in CD1 mouse at 20 mg/kg dosed via gavage after 24 hrs by LC-MS/MS analysis; format: ADME, organism-based; details: in vivo
Method in brief: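 Male CD-1 mice (n = 3) were fasted overnight and given compound in PBS with 5% DMSO, 5 mg/kg iv bolus or 20 mg/kg by gavage. Blood was sampled from 5 min to 24 h. Plasma was protein-precipitated with acetonitrile containing internal standard and quantified by LC-MS/MS (MRM). AUC was calculated by the linear trapezoidal method and parameters by non-compartmental analysis.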

HL-60 [6] = experiment: Antiproliferative activity agaisnt p53 null human HL60 cells at 10 uM after 48 hrs by CellTiter-blue assay; format: functional, cell-based
NCI-H460 = experiment: Antiproliferative activity against human NCI-H460 cells assessed as reduction in cell viability after 48 hrs by CellTiter-Blue assay; format: functional; details: NCI-H460, 48 h, read-out: LC50 (the source's name); method in brief: as §2
MV4-11 [7] = experiment: Induction of apoptosis in human MV4-11 cells harboring wild type p53/FLT3-ITD mutant assessed as upregulation of P21WAF1/Cip1 expression at 50 to 200 nM after 24 hrs by Western blot analysis; format: functional, cell-based; method in brief: as §1

## CCCNNC(=O)/C=C/c1ccc(CNCCc2c(C)[nH]c3ccccc23)cc1.O=C(O)C(F)(F)F
HL-60 [1]
  Activity: inactive
RPMI-8226
  CC50: > 10 µM
MCF7
  CC50: > 10 µM
MV4-11 [2]
  Activity: Active
SW-620
  CC50: > 10 µM
HOP-92
  CC50: > 10 µM
Malme-3M
  CC50: > 10 µM
Histone deacetylase 7
  IC50: > 10 µM
T47D
  CC50: > 10 µM
[3]
  inhibition: inactive
OVCAR-3
  CC50: > 10 µM
Hs-578T
  CC50: > 10 µM
CAKI-1
  CC50: 4.3 µM
HCT-116
  CC50: 879 nM
RS4-11
  Activity: inactive
SR
  Activity: Active
NCI-H522
  CC50: > 10 µM
CCRF-CEM
  CC50: > 10 µM
NCI-H226
  CC50: 460 nM
U-937
  Activity: Active
MV4-11 [4]
  Activity: inactive
[5]
  F: 19.8%
HL-60 [6]
  Activity: Active
NCI-H460
  CC50: > 10 µM
MV4-11 [7]
  Activity: Active
